Test results as given in ChEMBL document CHEMBL2440012, “Design, synthesis and anticonvulsant properties of new N-Mannich bases derived from 3-phenylpyrrolidine-2,5-diones” (Bioorg Med Chem, 2013).
Active and inactive are the calls of the source. No cut-off for these calls is given here.

Tests used:
[1] = Neurotoxicity in ip dosed albino CF1 mouse by rotorod test; format: toxicity, organism-based; conditions: in vivo
[2] = test system: Mus musculus; test: Anticonvulsant activity against 6 Hz psychomotor seizure in ip dosed albino CF1 mouse assessed as time to peak effect by minimal clonic seizure test; format: functional
[3] = test system: Mus musculus; test: Neurotoxicity in ip dosed albino CF1 mouse assessed as time to peak effect by rotorod test; format: toxicity, organism-based; conditions: in vivo
[4] = test system: Mus musculus; test: Anticonvulsant activity in albino CF1 mouse assessed as assessed as protection against 6 Hz psychomotor seizure at 100 mg/kg, ip after 0.5 hr by minimal clonic seizure test; format: functional; conditions: route intraperitoneal
How it was run: (§1)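 Male CF-1 mice, groups of four, dosed ip in 0.5% methylcellulose/water suspension, then challenged by 6-Hz corneal stimulation at 32 mA (0.2 ms pulses, 3 s, constant current) at 0.25, 0.5, 1, 2 or 4 h; count of mice out of four protected from stunned posture/clonic seizure.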

[5] = test system: Mus musculus; test: Anticonvulsant activity in ip dosed albino CF1 mouse assessed as protection against maximal electroshock-induced seizures in half or more animals measured after 4 hrs; format: functional; conditions: read-out: MED
How it was run: (§2)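 Male CF-1 mice given ip suspension in 0.5% methylcellulose/water at 30, 100 and 300 mg/kg; MES, scPTZ (pentylenetetrazole 85 mg/kg sc, CD97 dose for clonic seizures ≥5 s) and rotarod (inability to hold balance 1 min in each of three trials) assessed at 0.5 and 4 h; value is minimum dose active in half or more animals.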

[6] = test system: Mus musculus; test: Anticonvulsant activity in albino CF1 mouse assessed as protection against subcutaneous pentylenetetrazole-induced convulsion at 300 mg/kg, ip measured after 0.5 hrs; format: functional, organism-based; set-up: dose 300 mg/kg; how it was run: as §2
[7] = test system: Mus musculus; test: Anticonvulsant activity in albino CF1 mouse assessed as protection against subcutaneous pentylenetetrazole-induced convulsion at 300 mg/kg, ip measured after 4 hrs; format: functional, organism-based; set-up: dose 300 mg/kg; how it was run: as §2
[8] = test system: Mus musculus; test: Neurotoxicity in albino CF1 mouse assessed as minimum motor impairment at 300 mg/kg, ip measured after 0.5 hr by rotorod test; format: toxicity, organism-based; set-up: dose 300 mg/kg, route intraperitoneal; conditions: in vivo; how it was run: as §2
[9] = test system: Mus musculus; test: Anticonvulsant activity in albino CF1 mouse assessed as assessed as protection against 6 Hz psychomotor seizure at 100 mg/kg, ip after 2 hrs by minimal clonic seizure test; format: functional; conditions: route intraperitoneal; how it was run: as §1
[10] = test system: Mus musculus; test: Anticonvulsant activity in albino CF1 mouse assessed as assessed as protection against 6 Hz psychomotor seizure at 100 mg/kg, ip after 1 hr by minimal clonic seizure test; format: functional; conditions: route intraperitoneal; how it was run: as §1
[11] = test system: Mus musculus; test: Anticonvulsant activity in albino CF1 mouse assessed as assessed as protection against 6 Hz psychomotor seizure at 100 mg/kg, ip after 4 hrs by minimal clonic seizure test; format: functional; conditions: route intraperitoneal; how it was run: as §1
[12] = test system: Mus musculus; test: Neurotoxicity in albino CF1 mouse assessed as minimum motor impairment at 300 mg/kg, ip measured after 4 hrs by rotorod test; format: toxicity, organism-based; set-up: dose 300 mg/kg, route intraperitoneal; conditions: in vivo; how it was run: as §2
[13] = test system: Mus musculus; test: Anticonvulsant activity in ip dosed albino CF1 mouse assessed as protection against maximal electroshock-induced seizures in half or more animals measured after 0.5 hr; format: functional; conditions: read-out: MED; how it was run: as §2
[14] = test system: Mus musculus; test: Anticonvulsant activity in albino CF1 mouse assessed as assessed as protection against 6 Hz psychomotor seizure at 100 mg/kg, ip after 0.25 hr by minimal clonic seizure test; format: functional; conditions: route intraperitoneal; how it was run: as §1
[15] = test system: Rattus norvegicus; test: Anticonvulsant activity in albino Sprague-Dawley rat assessed as protection against maximal electroshock-induced seizures at 30 mg/kg, po measured after 0.5 hr; format: functional
How it was run: (§3)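 Male Sprague-Dawley rats, four per group, dosed p.o. at 30 mg/kg in 0.5% methylcellulose/water suspension; MES test at 0.25, 0.5, 1, 2 and 4 h, motor impairment examined in parallel; number of rats out of four protected.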

[16] = test system: Mus musculus; test: Anticonvulsant activity in albino CF1 mouse assessed as protection against maximal electroshock-induced seizures at 300 mg/kg, ip measured after 0.5 hr; format: functional, organism-based; set-up: dose 300 mg/kg; how it was run: as §2
[17] = test system: Rattus norvegicus; test: Anticonvulsant activity in albino Sprague-Dawley rat assessed as protection against maximal electroshock-induced seizures at 30 mg/kg, po measured after 0.25 hr; format: functional; how it was run: as §3
[18] = test system: Mus musculus; test: Toxicity in albino CF1 mouse assessed as diarrhea at 300 mg/kg, ip measured after 4 hrs by rotorod test; format: organism-based; set-up: dose 300 mg/kg, route intraperitoneal; conditions: in vivo
[19] = test system: Rattus norvegicus; test: Anticonvulsant activity in albino Sprague-Dawley rat assessed as protection against maximal electroshock-induced seizures at 30 mg/kg, po measured after 2 hrs; format: functional; how it was run: as §3
[20] = test system: Rattus norvegicus; test: Anticonvulsant activity in albino Sprague-Dawley rat assessed as protection against maximal electroshock-induced seizures at 30 mg/kg, po measured after 1 hr; format: functional; how it was run: as §3
[21] = test system: Rattus norvegicus; test: Anticonvulsant activity in albino Sprague-Dawley rat assessed as protection against maximal electroshock-induced seizures at 30 mg/kg, po measured after 4 hrs; format: functional; how it was run: as §3
[22] = test system: Rattus norvegicus; test: Neurotoxicity in po dosed albino Sprague-Dawley rat assessed as time to peak effect by rotorod test; format: toxicity, organism-based; conditions: in vivo
[23] = test system: Rattus norvegicus; test: Protection index, ratio of TD50 for neurotoxicity in po dosed albino Sprague-Dawley rat by rotorod test to ED50 for anticonvulsant activity in po dosed albino Sprague-Dawley rat by scPTZ test; format: functional
How it was run: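 Male Sprague-Dawley rats, compound suspended in 0.5% methylcellulose/water and given orally; tested at the time of peak effect. scPTZ: 70 mg/kg pentylenetetrazole sc; the end-point is clonic seizures lasting at least 5 s. Rotarod: motor impairment is failure to keep balance for 1 min in each of three trials. Groups of at least eight rats received several doses until at least three points fell within 10–90% effect. ED50, TD50 and 95% confidence intervals were derived by regression; PI = TD50/ED50.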

[24] = test system: Mus musculus; test: Anticonvulsant activity in ip dosed albino CF1 mouse assessed as protection against subcutaneous pentylenetetrazole-induced convulsion in half or more animals measured after 4 hrs; format: functional; conditions: albino CF1, 4 h, read-out: MED; how it was run: as §2
[25] = Neurotoxicity in po dosed albino Sprague-Dawley rat assessed as minimum motor impairment by rotorod test; format: toxicity, organism-based; conditions: in vivo
[26] = test system: Rattus norvegicus; test: Anticonvulsant activity against […] subcutaneous pentylenetetrazole-induced convulsion in po dosed albino Sprague-Dawley rat assessed as time to peak effect; format: functional
[27] = test system: Mus musculus; test: Anticonvulsant activity in ip dosed albino CF1 mouse assessed as protection against subcutaneous pentylenetetrazole-induced convulsion in half or more animals measured after 0.5 hr; format: functional; conditions: albino CF1, 0.5 h, read-out: MED; how it was run: as §2
[28] = test system: Rattus norvegicus; test: Anticonvulsant activity in po dosed albino Sprague-Dawley rat assessed as protection against maximal electroshock-induced seizures; format: functional
[29] = test system: Mus musculus; test: Anticonvulsant activity in albino CF1 mouse assessed as protection against maximal electroshock-induced seizures at 300 mg/kg, ip measured after 4 hrs; format: functional, organism-based; set-up: dose 300 mg/kg; how it was run: as §2
[30] = test system: Rattus norvegicus; test: Anticonvulsant activity against maximal electroshock-induced seizures in po dosed albino Sprague-Dawley rat assessed as time to peak effect; format: functional
[31] = target: T1, Cytochrome P450 3A4 (Homo sapiens, UniProt P08684); test: Inhibition of CYP3A4 (unknown origin) using 50 uM testosterone as substrate assessed as formation of 6-beta-OH-testosterone relative to control; format: ADME
[32] = test system: Mus musculus; test: Protection index, ratio of TD50 for neurotoxicity in ip dosed albino CF1 mouse by rotorod test to ED50 for anticonvulsant activity in ip dosed albino CF1 mouse by 6 Hz psychomotor seizure test; format: functional
[33] = test system: Mus musculus; test: Neurotoxicity in ip dosed albino CF1 mouse assessed as minimum motor impairment in half or more animals measured after 0.5 hrs by rotorod test; format: toxicity, organism-based; conditions: in vivo; how it was run: as §2
[34] = target: T1, Cytochrome P450 3A4; test: Inhibition of CYP3A4 (unknown origin) using 200 uM testosterone as substrate assessed as formation of 6-beta-OH-testosterone relative to control; format: ADME
[35] = test system: Mus musculus; test: Anticonvulsant activity against 6 Hz psychomotor seizure in ip dosed albino CF1 mouse by minimal clonic seizure test; format: functional
[36] = test system: Rattus norvegicus; test: Anticonvulsant activity in ip dosed albino rat assessed as protection against pilocarpine-induced status epilepticus measured 0.5 hrs post first stage 3 seizure; format: functional
How it was run: (§4)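 Male Sprague-Dawley rats (150–180 g) dosed ip, followed by challenge dose of pilocarpine; compound given relative to first stage III seizure (time zero or 0.5 h); outcome scored as protection or no protection, plus body-weight change 24 h after first stage III seizure.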

[37] = test system: Rattus norvegicus; test: Anticonvulsant activity in albino rat assessed as protection against pilocarpine-induced status epilepticus at 400 mg/kg, ip measured 0.5 hrs post first stage 3 seizure; format: functional, organism-based; set-up: dose 400 mg/kg; how it was run: as §4

T1 sequence (P08684 whole entry): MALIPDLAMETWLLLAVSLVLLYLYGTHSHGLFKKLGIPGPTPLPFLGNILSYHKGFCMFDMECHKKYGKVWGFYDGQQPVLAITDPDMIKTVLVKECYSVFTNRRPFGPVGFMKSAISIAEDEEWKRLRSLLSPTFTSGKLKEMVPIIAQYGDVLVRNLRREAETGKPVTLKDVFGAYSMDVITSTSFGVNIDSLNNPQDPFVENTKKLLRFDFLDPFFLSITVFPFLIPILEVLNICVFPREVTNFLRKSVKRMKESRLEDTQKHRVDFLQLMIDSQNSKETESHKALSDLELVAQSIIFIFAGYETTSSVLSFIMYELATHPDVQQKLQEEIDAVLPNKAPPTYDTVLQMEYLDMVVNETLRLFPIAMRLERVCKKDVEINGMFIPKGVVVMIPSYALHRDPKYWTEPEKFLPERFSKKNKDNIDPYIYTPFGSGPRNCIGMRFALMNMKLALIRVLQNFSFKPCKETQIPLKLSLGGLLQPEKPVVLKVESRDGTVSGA

Row | SMILES | TD50 [1] | Time [2] | Time [3] | Activity [4] | minimal effective dose [5] | Activity [6] | Activity [7] | Activity [8] | Activity [9] | Activity [10] | Activity [11] | Activity [12] | minimal effective dose [13] | Activity [14] | Activity [15] | Activity [16] | Activity [17] | Activity [19] | Activity [20] | Activity [21] | also measured
1 | CC[C@@H](C(N)=O)N1CCCC1=O | > 500 mg/kg | 1 h | 1 h | – | – | – | – | – | – | – | – | – | – | – | – | – | – | – | – | – | –
2 | O=C1CC(c2ccccc2)C(=O)N1CN1CCC(Cc2ccccc2)CC1 (racemic) | – | – | – | 0% | 300 mg/kg | inactive | inactive | Non-toxic | 25% | 25% | 0% | Non-toxic | 100 mg/kg | 0% | – | – | – | – | – | – | –
3 | O=C1CC(c2ccccc2Cl)C(=O)N1CN1CCN(c2ncccn2)CC1 (racemic) | – | – | – | – | 100 mg/kg | inactive | inactive | Non-toxic | – | – | – | – | – | – | inactive | inactive | inactive | inactive | inactive | inactive | MED [18]: 300 mg/kg
4 | CCC1(C)CC(=O)NC1=O (configuration not stated) [ETHOSUXIMIDE] | – | – | – | – | – | – | – | Non-toxic | – | – | – | Non-toxic | – | – | – | inactive | – | – | – | – | Time [22]: 1 h; Ratio TD50/ED50 [23]: >2.99; minimal effective dose [24]: 300 mg/kg; TD50 [25]: > 500 mg/kg; Time [26]: 1 h; minimal effective dose [27]: 100 mg/kg; ED50 [28]: > 500 mg/kg; Activity [29]: inactive; Time [30]: 1 h
5 | O=C1CC(c2ccccc2)C(=O)N1CN1CCOCC1 (racemic) | 293 mg/kg | 0.25 h | 0.25 h | 0% | – | – | – | – | 0% | 25% | 0% | Non-toxic | 100 mg/kg | 75% | inactive | – | inactive | inactive | inactive | inactive | inhibition (INH) [31]: 17%; Ratio TD50/ED50 [32]: 3.79; MED [33]: 300 mg/kg; inhibition (INH) [34]: 19%; minimal effective dose [24]: 300 mg/kg; ED50 [35]: 77.2 mg/kg; minimal effective dose [27]: 300 mg/kg; ED50 [36]: 342 mg/kg; Activity [29]: inactive; Activity [37]: Active
